Laboratory results from PMC9989852 (Food and chemical toxicology : an international journal …, 2022).
Where “and” joins values, the source holds several entries; their conditions need not be identical. Equal values may be shown once.

Tests used:
[1] = system: liver; assay: Liver histopathology after 28-day dermal exposure; type: in vivo, B6C3F1 mice; conditions: 28 days, mice affected of 5
Outline: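 Female B6C3F1 mice (5/group) received 25 μl/ear on the dorsal ear surfaces daily, with acetone as vehicle. Tissues were formalin-fixed about 24 h after the last dose: liver remainder, half spleen, right kidney and half ear pinna. Sections were paraffin-embedded, cut at 5 μm and stained with H&E. A veterinary pathologist read them per STP guideline and graded 1 (minimal) to 5 (severe) by extent.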

[2] = system: ear pinna; assay: Skin; type: in vivo, B6C3F1 mice; conditions: dermal, 28 days
Outline: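 Dosing was daily topical to both dorsal ears (25 μl/ear, acetone vehicle) in female B6C3F1 mice. Liver caudate lobe or half ear pinna was stored in RNAlater and homogenized in RLT buffer. RNA was isolated on RNeasy columns with DNase, and 1–2 μg was reverse-transcribed. TaqMan real-time PCR was read as 2−ΔΔCT vs vehicle, normalized to β-actin. Statistics: ANOVA/Dunnett's, or Kruskal-Wallis/Dunn's for unequal variance.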

[3] = system: B6C3F1 mice; assay: Serum chemistries after 28-day dermal exposure; type: in vivo; conditions: 28 days
Outline: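 Female B6C3F1 mice received daily dorsal ear application (25 μl/ear, acetone vehicle). About 24 h after the last dose, blood was taken by cardiac puncture. Serum was separated by centrifugation and stored at −20 °C. ALKP, BUN, glucose and cholesterol were read on a Catalyst DX analyzer. Data are mean ± SE of 4–5 mice, ANOVA with Dunnett's; ALKP was also tested by linear regression (p < 0.05).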

[4] = PFAS concentration in serum; type: in vivo, B6C3F1 mice; conditions: 5%, dermal, 28 days
Outline: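 Serum came by cardiac puncture about 24 h after the final daily ear dose (25 μl/ear, acetone vehicle; female B6C3F1 mice). Samples underwent solid-phase extraction and LC/MS/MS. Short-chain analytes were quantified as linear isomer only; the legacy comparator was quantified as linear plus branched. Data are mean ± SE of 4–5 mice, one-way ANOVA with Dunnett's vs vehicle.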

[5] = system: ear pinna; assay: Skin; type: in vivo, B6C3F1 mice; conditions: dermal, 28 days; remark: listed apart in the source
Outline: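 Female B6C3F1 mice (5/group) received 25 μl/ear daily to the dorsal ears in acetone. About 24 h after the last dose, tissues went into RPMI: both auricular dLNs, half spleen and one ear pinna. Single-cell suspensions were acquired on an LSR II, with populations gated per supplemental strategy and FMO gating controls. Results are mean ± SE, n=5, by one-way ANOVA.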

O=C(O)C(F)(F)C(F)(F)C(F)(F)C(F)(F)F [PFPeA, perfluoropentanoic acid]
Liver: Hypertrophy, centrilobular, hepatocyte, Mild (incidence) ([1]; 1.25%): 0
Liver: Hypertrophy, centrilobular, hepatocyte, Minimal (incidence) ([1]; 1.25%): 5/ 5 and 5
Liver: Hypertrophy, centrilobular, hepatocyte, Mild (incidence) ([1]; 2.5%): 5/5 and 5
Liver: Hypertrophy, centrilobular, hepatocyte, Minimal (incidence) ([1]; 2.5%): 0
Liver: Hypertrophy, centrilobular, hepatocyte, Mild (incidence) ([1]; 5%): 5/5 and 5
Liver: Hypertrophy, centrilobular, hepatocyte, Minimal (incidence) ([1]; 5%): 0
skin Krt10 gene expression ([2]; 1.25%): increased
skin Pparγ gene expression ([2]; 1.25%): decreased
skin Pparδ gene expression ([2]; 1.25–5%): no changes
skin Krt10 gene expression ([2]; 2.5%): increased
skin Pparγ gene expression ([2]; 2.5%): decreased
skin Flg gene expression ([2]; 5%): increased
skin Il6 gene expression, increase ([2]; 5%): 2.5 fold
skin Krt10 gene expression ([2]; 5%): increased
skin PPARα gene expression ([2]; 5%): decreased
skin Pparγ gene expression ([2]; 5%): decreased
skin S100a7a gene expression, increase ([2]; 5%): 42.5 fold
skin Serpine1 gene expression, increase ([2]; 5%): 3 fold
skin Tslp gene expression, increase ([2]; 5%): 3 fold
serum cholesterol ([3]; 1.25%): decrease
serum urea nitrogen (BUN), decrease ([3]; 2.5%): 20%
serum glucose, increase compared to vehicle control ([3]; 5%): 30%
serum urea nitrogen (BUN), decrease ([3]; 5%): 22%
serum alanine aminotransferase (ALT) ([3]; any concentration, data not shown): No change
PFAS serum concentration vs vehicle [4]: significant increase
Ear CD4^+ cell number ([5]; 1.25%): 2.55 ± 0.41 × 10^3
Ear CD4^+ frequency ([5]; 1.25%): 2.93 ± 0.23 %
Ear CD8^+ cell number ([5]; 1.25%): 1.38 ± 0.17 × 10^2
Ear CD8^+ frequency ([5]; 1.25%): 0.16 ± 0.02%
Ear CD45^+ cell number ([5]; 1.25%): 8.61 ± 1.11 × 10^4
Ear CD45^+ frequency ([5]; 1.25%): 8.16 ± 0.67%
Ear CD lib- F4/80+ DCs cell number ([5]; 1.25%): 17.60 ± 3.16 × 10^2
Ear CDllb + F4/80+ DCs cell number ([5]; 1.25%): 26.50 ± 4.08 × 10^2
Ear CDllb- F4/80+ DCs frequency ([5]; 1.25%): 2.10 ± 0.37%
Ear CDllb- F4/80-DCs cell number ([5]; 1.25%): 2.15 ± 0.38 × 10^3
Ear Dendritic Cells cell number ([5]; 1.25%): 6.78 ± 0.97 × 10^3
Ear Dendritic Cells frequency ([5]; 1.25%): 7.83 ± 0.37%
Ear Eosinophils cell number ([5]; 1.25%): 2.72 ± 0.51 × 10^3
Ear Eosinophils frequency ([5]; 1.25%): 3.13 ± 0.31%
Ear NK cell number ([5]; 1.25%): 5.64 ± 0.85 × 10^2
Ear NK frequency ([5]; 1.25%): 0.66 ± 0.06%
Ear Neutrophils cell number ([5]; 1.25%): 2.28 ± 0.53 × 10^2
Ear Neutrophils frequency ([5]; 1.25%): 0.27 ± 0.06%
Ear Total Cellularity ([5]; 1.25%): 1.05 ± 0.10 × 10^6
Ear CD4^+ cell number ([5]; 2.5%): 4.65 ± 0.67 × 10^3
Ear CD45^+ cell number ([5]; 2.5%): 10.30 ± 1.26 × 10^4
Ear CD45^+ frequency ([5]; 2.5%): 11.46 ± 1.03 %
Ear CD lib- F4/80+ DCs cell number ([5]; 2.5%): 17.80 ± 3.48 × 10^2
Ear CDllb + F4/80+ DCs frequency ([5]; 2.5%): 4.22 ± 0.51 %
Ear CDllb- F4/80+ DCs frequency ([5]; 2.5%): 1.73 ± 0.22%
Ear CDllb- F4/80-DCs cell number ([5]; 2.5%): 2.79 ± 0.54 × 10^3
Ear Dendritic Cells cell number ([5]; 2.5%): 9.44 ± 2.00 × 10^3
Ear NK cell number ([5]; 2.5%): 5.86 ± 0.63 × 10^2
Ear NK frequency ([5]; 2.5%): 0.57 ± 0.01%
Ear Neutrophils cell number ([5]; 2.5%): 3.16 ± 0.37 × 10^2
Ear Neutrophils frequency ([5]; 2.5%): 0.32 ± 0.05%
Ear Total Cellularity ([5]; 2.5%): 0.88 ± 0.04 × 10^6
Ear CD4^+ cell number ([5]; 5%): 10.80 ± 1.17 × 10^3
Ear CD4^+ frequency ([5]; 5%): 5.64 ± 0.27 %
Ear CD8^+ cell number ([5]; 5%): 8.33 ± 1.57 × 10^2
Ear CD8^+ frequency ([5]; 5%): 0.42 ± 0.04 %
Ear CD45^+ cell number ([5]; 5%): 19.40 ± 2.55 × 10^4
Ear CD45^+ frequency ([5]; 5%): 13.60 ± 0.97 %
Ear CD lib- F4/80+ DCs cell number ([5]; 5%): 45.60 ± 8.63 × 10^2
Ear CDllb + F4/80+ DCs cell number ([5]; 5%): 86.70 ± 10.20 × 10^2
Ear CDllb + F4/80+ DCs frequency ([5]; 5%): 4.51 ± 0.18 %
Ear CDllb- F4/80+ DCs frequency ([5]; 5%): 2.36 ± 0.35%
Ear CDllb- F4/80-DCs cell number ([5]; 5%): 6.19 ± 0.94 × 10^3
Ear CDllb- F4/80-DCs frequency ([5]; 5%): 3.16 ± 0.10 %
Ear Dendritic Cells cell number ([5]; 5%): 20.20 ± 2.65 × 10^3
Ear Dendritic Cells frequency ([5]; 5%): 10.42 ± 0.36 %
Ear Eosinophils cell number ([5]; 5%): 13.50 ± 2.05 × 10^3
Ear Eosinophils frequency ([5]; 5%): 7.35 ± 1.24 %
Ear NK cell number ([5]; 5%): 16.10 ± 4.27 × 10^2
Ear NK frequency ([5]; 5%): 0.80 ± 0.12%
Ear Neutrophils cell number ([5]; 5%): 21.60 ± 8.98 × 10^2
Ear Neutrophils frequency ([5]; 5%): 0.97 ± 0.31 %
Ear Total Cellularity ([5]; 5%): 1.41 ± 0.11 × 10^6
